Where a SMILES comes first, the peptide text is derived from it. The star is where a group is joined. 5FAM = O=C1OC2(c3ccc(O)cc3Oc3cc(O)ccc32)c2ccc(C(=O)*)cc21; βAla = NCCC(=O)O; X1 = OB(O)C*
What was measured:
[1] = Stability of BA-modified proteins as lyophilized powder; type: physicochemical; conditions: purified protein, confirmed by deconvoluted mass
[2] = Serum stability assay of peptides; type: in vitro ADME; conditions: human serum, fluorophore unlabeled peptides, HPLC
In short: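 Test peptide incubated in human serum; the remaining intact peptide was monitored by HPLC to derive half-life. Mean ± SEM from 3 independent replicates.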

A549 = assay: Mammalian cell staining, confocal microscope; type: cell-based; conditions: P2 5 µM, compared to the brightness detected on S. aureus
In short: (§1)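 Cells at 70% confluence detached with trypsin-EDTA and seeded at 1 × 10⁵ cells/well in glass-bottom dishes, then grown for 24 h. Medium replaced with PBS containing fluorescein-labelled test peptide; incubated 30 min at 37 °C. Washed three times with PBS, given fresh medium, imaged by confocal microscopy (40× oil, argon laser at 10%). Representative of 2 independent experiments.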

S. aureus [3] = assay: Mannitol inhibition assay of Fl-P2 binding; type: cell-based, Staphylococcus aureus; conditions: 50 mM mannitol, P2 2 µM, flow cytometry
E. coli (MTCC 1687) = assay: E. coli staining; type: cell-based; conditions: P2 5 μM, confocal microscope
In short: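 E. coli and S. aureus each diluted 1:100 from secondary culture and grown to OD₆₀₀ 0.4, then mixed and pelleted at 5000 × g. Pellet incubated with fluorescein-labelled test peptide in PBS (pH 7.4) at 37 °C for 30 min. Washed twice in PBS, resuspended in 100 µL PBS, imaged by confocal microscopy (40× oil, argon laser). Representative of 2 independent experiments.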

S. aureus (MTCC 7443) = assay: S. aureus staining, flow cytometry median fluorescence; type: cell-based, Staphylococcus aureus; conditions: 2 µM, PBS pH 7.4, 30 min, washed, flow cytometry median value
S. aureus [4] = assay: Confocal imaging of stained S. aureus; type: cell-based, Staphylococcus aureus; conditions: confocal optical sectioning of stained S. aureus cells
In short: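 S. aureus (MTCC 7443) incubated with fluorescein-labelled test peptide for 30 min at 37 °C, washed three times in PBS. 5 µL of cells pressed under a coverslip on a glass slide to a single cell layer. Imaged by laser-scanning confocal microscopy with optical sectioning: 40× oil objective, argon laser at 10% power, gain 900–1100 HV, offset −0.5%. Representative of 2 independent experiments.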

HEK 293 = assay: Mammalian cell staining, confocal microscope; type: cell-based, human; conditions: P2 5 µM, compared to the brightness detected on S. aureus
In short: as §1

lysozyme-BA: lysozyme with methylene-BA conjugates at Cys6 and Cys115 (major product)
stability as a lyophilized powder (in words) [1]: stable for over a week

CSCC[C@H](NC(=O)[C@H](CCCNC(=N)N)NC(=O)[C@H](CCCNC(=N)N)NC(=O)[C@H](CCCCN)NC(=O)[C@H](C)NC(=O)[C@H](CCCNC(=N)N)NC(=O)CNC(=O)[C@@H](NC(=O)CCNC(=O)c1ccc2c(c1)C(=O)OC21c2ccc(O)cc2Oc2cc(O)ccc21)[C@@H](C)O)C(=O)N[C@@H](CSCB(O)O)C(=O)N[C@@H](Cc1ccc(O)cc1)C(=O)N[C@@H](CSCB(O)O)C(=O)N[C@@H](CCCNC(=N)N)C(=O)N[C@@H](CCCNC(=N)N)C(N)=O [P2] ({5FAM-βAla}-TGRAKRRMC(X1)YC(X1)RR-NH2)
serum half-life relative to parent UBI peptide (P0) [2]: around 14 times | staining of A549 cells (A549): minimal staining | staining ability of P2 after mannitol complexation (reduced to) (S. aureus [3]): ~ 60% | staining of E. coli (E. coli (MTCC 1687)): no significant staining | S. aureus staining efficiency relative to P0 and P3 (S. aureus (MTCC 7443)): ~ 40 fold | uptake in bacterial cytosol (optical sectioning) (S. aureus [4]): uptake of P2 in bacterial cytosol | staining of HEK 293 cells (HEK 293): minimal staining

TGRAKRRMCYNRR-NH2 [P1]
S. aureus staining efficiency relative to P0 and P3 (S. aureus (MTCC 7443)): ~ 8 fold

BSA-BA: BSA with methylene-BA at a single free thiol site
stability as a lyophilized powder (in words) [1]: stable for over a week

Source: publication PMC12800337 (Nature Communications, 2025)
